One may read the IC50 as the concentration at which inhibition is half-maximal.

One assay has as its system SK-MEL-2. Briefly: Cytotoxicity against human SK-MEL-2 cells assessed as reduction in cell viability. It is filed as functional, cell-based.
Another assay has as its system DLD-1. Kind of assay: Cytotoxicity against human DLD1 cells assessed as cell growth inhibition after 18 hrs. The following applies: DLD-1, 18 h. It is filed as functional, cell-based.
Assay [1] concerns A549. Briefly: Growth inhibition of human A549 cells after 18 hrs. In kind it is functional, cell-based. The following applies: A549, 18 h. An outline of the steps:
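Sulforhodamine B (SRB) assay on A-549 human lung cancer cells. Compounds were first screened at 10 µM. Those active at 10 µM were retested at 1, 2.5 and 5 µM, and IC50 was calculated from these concentrations.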

Assay [2] in a line: Selectivity index, ratio of IC50 for human FR2 cells to IC50 for human MIAPaCa2 cells. In kind it is functional. An outline of the steps:
(§1)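 Selectivity index is the IC50 in normal breast epithelial fR2 cells divided by the IC50 in each cancer line. All IC50 values come from the SRB assay.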

Assay [3] is described as follows: Selectivity index, ratio of IC50 for human FR2 cells to IC50 for human MCF7 cells. It is filed as functional. An outline of the steps:
as §1

Assay [4] concerns HCT-116. Briefly: Growth inhibition of human HCT116 cells at 10 uM after 48 hrs by SRB assay relative to control. It is filed as functional. To be noted: HCT-116, 48 h, read-out: GI. In short, it runs like this: (§2)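 Primary SRB screen of every compound at a single concentration of 10 µM. Growth inhibition is expressed relative to control.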
(In SRB staining, fixed cells bind dye roughly in proportion to their protein.)

The test system of assay [5] is PC-3. Briefly: Cytotoxicity against human PC3 cells assessed as reduction in cell viability after 48 hrs by SRB assay. In kind it is functional, cell-based. To be noted: PC-3, 48 h. In short, it runs like this: (§3)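 SRB assay. Compounds active at 10 µM in the primary screen were retested at 1, 2.5 and 5 µM, and IC50 was calculated from these concentrations. The normal breast epithelial line fR2 was tested alongside the cancer lines.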

The nature of assay [6]: Selectivity index, ratio of IC50 for human FR2 cells to IC50 for human A549 cells. In kind it is functional. In short, it runs like this:
as §1

For assay [7], the system named is PC-3. Briefly: Growth inhibition of human PC3 cells at 10 uM after 48 hrs by SRB assay relative to control. It is filed as functional. The following applies: PC-3, 48 h, read-out: GI. In short, it runs like this: as §2
The test system of assay [8] is MIA PaCa-2. Briefly: Growth inhibition of human MIAPaCa2 at 10 uM after 48 hrs by SRB assay relative to control. It is filed as functional. To be noted: MIA PaCa-2, 48 h, read-out: GI. An outline of the steps: as §2
The test system of assay [9] is A549. Kind of assay: Cytotoxicity against human A549 cells assessed as reduction in cell viability after 48 hrs by SRB assay. In kind it is functional, cell-based. The following applies: A549, 48 h. An outline of the steps: as §3
The subject of assay [10] is MCF7. Briefly: Growth inhibition of human MCF7 cells at 10 uM after 48 hrs by SRB assay relative to control. It is filed as functional. To be noted: MCF7, 48 h, read-out: GI. An outline of the steps:
as §2

Assay [11] relates to A549. Kind of assay: Growth inhibition of human A549 cells at 10 uM after 48 hrs by SRB assay relative to control. It is filed as functional. To be noted: A549, 48 h, read-out: GI. In short, it runs like this:
as §2

Assay [12] deals with HCT-116. Kind of assay: Cytotoxicity against human HCT116 cells assessed as reduction in cell viability after 48 hrs by SRB assay. It is filed as functional, cell-based. The following applies: HCT-116, 48 h. An outline of the steps:
as §3

Assay [13] in a line: Selectivity index, ratio of IC50 for human FR2 cells to IC50 for human HCT116 cells. In kind it is functional. An outline of the steps:
as §1

A short description of assay [14]: Cytotoxicity against human FR2 cells assessed as reduction in cell viability after 48 hrs by SRB assay. It is filed as cell-based. To be noted: FR2, 48 h. In short, it runs like this:
as §3

For assay [15], the system named is MCF7. Kind of assay: Cytotoxicity against human MCF7 cells assessed as reduction in cell viability after 48 hrs by SRB assay. It is filed as functional, cell-based. To be noted: MCF7, 48 h. An outline of the steps: as §3
The subject of assay [16] is MIA PaCa-2. Kind of assay: Cytotoxicity against human MIAPaCa2 cells assessed as reduction in cell viability after 48 hrs by SRB assay. It is filed as functional, cell-based. To be noted: MIA PaCa-2, 48 h. In short, it runs like this: as §3
Assay [17] in a line: Selectivity index, ratio of IC50 for human FR2 cells to IC50 for human PC3 cells. It is filed as functional. An outline of the steps:
as §1

The subject of assay [18] is HCT-116. Kind of assay: Induction of morphological changes in human HCT116 cells assessed as cell growth arrest after 24 hrs by phase contrast microscopic method. In kind it is functional, cell-based. An outline of the steps: (§4)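 HCT 116 cells were treated at 0.7, 1.4, 2.0 and 2.5 µM for 24 h, then examined under a phase contrast microscope for growth arrest and morphological change.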

Assay [19] relates to HCT-116. Briefly: Antiproliferative activity against human HCT116 cells assessed as reduction in colony formation after 14 days by crystal violet staining based clonogenic assay. It is filed as functional, cell-based. An outline of the steps:
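HCT 116 cells were treated at 0.7, 1.4 and 2.8 µM. Colonies formed over 14 days of treatment and were compared with untreated control.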

Assay [20] concerns HCT-116. Kind of assay: Induction of morphological changes in human HCT116 cells assessed as change in cell morphology after 24 hrs by phase contrast microscopic method. It is filed as functional, cell-based. An outline of the steps:
as §4

For assay [21], the system named is HCT-116. Kind of assay: Induction of mitochondrial membrane potential loss in human HCT116 cells after 24 hrs by rhodamine-123 dye based fluorescence microscopy. In kind it is functional, cell-based. In short, it runs like this:
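HCT-116 cells were treated at 0.7, 1.4, 2.0 and 2.5 µM and stained with rhodamine-123. Loss of membrane potential was read as a decrease in fluorescence compared with untreated cells.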

The subject of assay [22] is HCT-116. Kind of assay: Antimigratory activity in human HCT116 cells assessed as inhibition of wound closure after 24 hrs by wound healing assay. It is filed as functional, cell-based. In short, it runs like this:
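HCT 116 monolayers were scratched, then treated at 1.4, 2.0 and 2.5 µM for 24 h. Wound area was measured at 0 and 24 h. Migration was derived from the recovered scratch area relative to 0 h and to the matching control.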

Regarding `CC(C)[C@@H]1CC[C@]2(C(=O)O)CC[C@]3(C)[C@H](CC[C@@H]4[C@@]5(C)C=C(Cl)C(=O)C(C)(C)[C@@H]5CC[C@]43C)[C@@H]12`, in the assay on SK-MEL-2, the IC50 amounted to 0.13 µM.
Consider `C=C(C)[C@@H]1CC[C@]2(COC(C)=O)CC[C@]3(C)[C@H](CC[C@@H]4[C@@]5(C)CC[C@H](O[C@H]6O[C@H](CO)[C@@H](O)[C@H](O)[C@H]6O)C(C)(C)[C@@H]5CC[C@]43C)[C@@H]12`, for which, in the assay with DLD-1, the IC50 is 4.45 µM.
Compound `C=C(C)[C@@H]1CC[C@]2(C(=O)OCC(N)(CO)CO)CC[C@]3(C)[C@H](CC[C@@H]4[C@@]5(C)CC[C@H](OC(C)=O)C(C)(C)[C@@H]5CC[C@]43C)[C@@H]12` showed an IC50 in the assay with A549 [1] of 2.5 µM.
Turning to `C=C(C)[C@@H]1CC[C@]2(C(=O)O)CC[C@]3(C)[C@H](CC[C@@H]4[C@@]5(C)C/C(=C\c6cccc7ccccc67)C(=O)C(C)(C)[C@@H]5CC[C@]43C)[C@@H]12`, the “Ratio IC50” value in [2] is on record as 1.555; in assay [3], 1.429; in [6] it was 3.977; in assay [13] it was 1.463; in assay [17], 2.318. In addition, the inhibition of growth at 10 µM in the assay with HCT-116 [4] is 62%; in the assay with PC-3 [7], 71%; in the assay on MIA PaCa-2 [8], 64%; with MCF7 [10] it was 67%; with A549 [11], 90%. Besides, the IC50 was 5.3 µM in the assay on PC-3 [5]; 3.09 µM in the assay with A549 [9]; 8.4 µM in the assay with HCT-116 [12]; 12.3 µM in [14]; 8.6 µM in the assay on MCF7 [15]; 7.9 µM in the assay on MIA PaCa-2 [16].
Consider `C=C(C)[C@@H]1CC[C@]2(C(=O)O)CC[C@]3(C)[C@H](CC[C@@H]4[C@@]5(C)C/C(=C\c6ccc([N+](=O)[O-])cc6)[C@H](O)C(C)(C)[C@@H]5CC[C@]43C)[C@@H]12`, for which the “Ratio IC50” value in [2] turned out to be 5.25; in [3] it was 4.8; in [6], 11.2; in assay [13], 12.35; in [17], 10.5. The Activity result in the assay on HCT-116 [18], with HCT-116 [20] and with HCT-116 [21] was “Dose-dependent effect” each time. For the same compound, the inhibition entry with HCT-116 [19] and in the assay on HCT-116 [22] was “Dose-dependent effect” in each case. For the same compound, the inhibition of growth at 10 µM with HCT-116 [4] was 92%; in the assay with PC-3 [7], 56%; in the assay with MIA PaCa-2 [8] it was 81%; with MCF7 [10], 85%; in the assay with A549 [11], 73%. In addition, the IC50 in the assay with PC-3 [5] came out at 1.6 µM; with A549 [9] it was 1.5 µM; in the assay with HCT-116 [12] it was 1.36 µM; in [14], 16.8 µM; in the assay on MCF7 [15], 3.5 µM; in the assay on MIA PaCa-2 [16] it was 3.2 µM.
`C=C(C)[C@@H]1CC[C@]2(C(=O)O)CC[C@]3(C)[C@H](CC[C@@H]4[C@@]5(C)C/C(=C\c6cccc([N+](=O)[O-])c6)[C@H](O)C(C)(C)[C@@H]5CC[C@]43C)[C@@H]12`: the “Ratio IC50” value came out at 1.8 in [2]; 2.68 in assay [3]; 9.88 in assay [6]; 3.092 in assay [13]; 2.941 in [17]. Besides, the inhibition of growth at 10 µM in the assay with HCT-116 [4] turned out to be 88%; with PC-3 [7] it was 80%; with MIA PaCa-2 [8], 80%; with MCF7 [10], 77%; with A549 [11] it was 92%. The IC50 was found to be 4.1 µM in the assay on PC-3 [5]; 1.22 µM in the assay with A549 [9]; 3.9 µM in the assay with HCT-116 [12]; 12.1 µM in assay [14]; 4.5 µM with MCF7 [15]; 6.7 µM with MIA PaCa-2 [16].
`CC(C)[C@@H]1CC[C@]2(C(=O)O)CC[C@]3(C)[C@H](CC[C@@H]4[C@@]5(C)C=C(C#N)C(=O)C(C)(C)[C@@H]5CC[C@]43C)[C@@H]12`: in the assay on SK-MEL-2, the half-inhibitory concentration (IC50) came to 0.81 µM.
